An excerpt weighted towards active compounds, which were near 1.6% of everything screened.
RBBP9 inh: inhibitors of human serine hydrolase RBBP9. recombinant RBBP9, FP-Rh probe fluorescence polarization. inhibition, % at 7.94 µM. actives 0.2% (n = 220,000);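 active = inhibition above the campaign mean of all tested compounds plus 3 SD, cut at about 14% in these data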;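 also: plate controls were DMSO wells with RBBP9 for no effect and wells lacking RBBP9 protein for full effect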
Target sequence (O75884 whole entry, looked up): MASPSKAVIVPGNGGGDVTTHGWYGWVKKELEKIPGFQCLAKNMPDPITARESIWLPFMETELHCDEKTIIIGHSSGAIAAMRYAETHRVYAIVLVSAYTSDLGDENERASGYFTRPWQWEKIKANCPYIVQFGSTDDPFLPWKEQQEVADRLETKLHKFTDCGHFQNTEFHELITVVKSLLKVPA
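Material: RBBP9 protein. Amount: RBBP9 at 2.5 µM in dispensed solution, before mixing. Schedule: 30 min then 45 min, 25 °C. Medium: Tris buffer pH 8.0, NaCl, Pluronic. Measured by: fluorescence polarization. Measure: percent inhibition from mP, scaled between DMSO and no-protein wells. Replication: one well per compound.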
14-3-3 Bad PPI: disrupts binding of bovine 14-3-3 zeta to phospho-Bad peptide; actives 0.71% (n = 220,000); P63103; inhibition, % at 21.7 µM; AID 781; TR-FRET 14-3-3zeta/Dy647-pBad peptide displacement, 1 h;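 active = inhibition above about 70%, limit read from the data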;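 also: 0% = full 14-3-3 plus peptide FRET controls and 100% = background without 14-3-3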
Target sequence (P63103 whole entry, looked up): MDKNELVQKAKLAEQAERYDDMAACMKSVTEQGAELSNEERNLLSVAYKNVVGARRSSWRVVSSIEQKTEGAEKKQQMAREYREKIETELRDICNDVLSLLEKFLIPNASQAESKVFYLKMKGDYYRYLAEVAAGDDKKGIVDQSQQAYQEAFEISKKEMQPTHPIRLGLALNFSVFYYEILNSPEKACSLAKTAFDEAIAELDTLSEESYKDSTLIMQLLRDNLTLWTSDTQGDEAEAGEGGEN
PKD1 kinase inh: inhibitors of human PKD1 kinase; actives 0.056% (n = 200,000); PKD1 kinase fluorescence polarization assay; AID 797; inhibition, % (test concentration not listed)
eIF4E-4G inh: eIF4E/eIF4G interaction inhibition in translation initiation | P63073+Q04637 | TR-FRET eIF4E-eIF4GI(517-606) binding, 2 h | inhibition, % at 21.7 µM | actives 0.37% (n = 220,000) | AID 782;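 active = inhibition above about 30%, limit read from the data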;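 also: 0% = full FRET control wells and 100% = background wells lacking eIF4GI fragment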
EBV gp42 inh: inhibitors of Epstein-Barr virus glycoprotein 42; Fluorescence polarization binding assay, mP read-out; AID 1085; Q1HVG2; actives 0.42% (n = 220,000); inhibition, % (tested at 21.74 µM)
Target sequence (Q1HVG2 whole entry, looked up): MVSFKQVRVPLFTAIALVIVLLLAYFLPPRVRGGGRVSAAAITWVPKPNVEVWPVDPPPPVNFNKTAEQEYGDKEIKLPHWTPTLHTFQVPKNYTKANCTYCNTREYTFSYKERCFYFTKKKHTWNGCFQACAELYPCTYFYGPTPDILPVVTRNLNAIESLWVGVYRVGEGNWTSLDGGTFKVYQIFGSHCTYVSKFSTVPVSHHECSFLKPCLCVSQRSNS
* hit, by the source's call; nt = no result shown; [ ] = another dose, or the depositor's remark. Rule as the data show it, unless noted: active = inhibition above about 50%; inactive = the rest.

SMILES | RBBP9 inh | 14-3-3 Bad PPI | PKD1 kinase inh | eIF4E-4G inh | EBV gp42 inh
O=C(CCN1C(=O)/C(=C\c2cccs2)SC1=S)NC1=NCCS1 | -4.0 | 1.3 | 7.9 | 1.0 | -24.7
Cc1nc(N)sc1-c1csc(Nc2ncccn2)n1 | 12.6 | 89.1* | 7.1 | -47.4 | 22.8
Cc1nn(C)c(C)c1N1C(=O)c2cccc3c(Br)ccc(c23)C1=O | -4.0 | -10.9 | 10.3 | 3.6 | 1.2
COc1ccc(N2C(=O)CC(S/C(N)=N/N=C/c3ccnc4ccccc34)C2=O)cc1 (stereo unspecified) | -1.9 | 75.4*[fluorescence artefact?] | 2.6 | 22.3 | -10.3
COc1ccccc1N1CCN(C2CCN(C(=O)COc3cccc(C)c3)CC2)CC1 | -1.8 | 25.7 | -7.0 | -5.4 | -13.7
Cn1cccc1-c1cc(C(=O)N2CCc3c([nH]c4ccccc34)C2c2ccccn2)[nH]n1 (stereo unspecified) | -9.0 | -6.6 | -0.5 | 73.4* | 3.3
COc1ccc(C(=O)Nc2cc(C)on2)cc1S(=O)(=O)N1CC(c2ccccc2)CC1=O (stereo unspecified) | -8.1 | 90.1* | -2.4 | 0.9 | 2.4
Cc1ccc(NC(=S)N2CCCCC2)cc1C | -3.7 | -1.9 | nt | -1.2 | -21.4
CCCN1C(=O)C2(C(C(=O)c3ccc(C)o3)=C(O)C(=O)N2CCCOC)c2ccccc21 (stereo unspecified) | 0.4 | 9.3 | nt | 96.2* | 7.1
Oc1c(Cl)cc(Cl)cc1Sc1cc(Cl)cc(Cl)c1O | -4.8 | 78.6* | -9.9 | 22.8 | 46.4
CCOc1ccc(NC(=O)Cn2cncc2-c2ccc([N+](=O)[O-])cc2)cc1 | -5.1 | 43.7 | -3.6 | 0.3 | 7.2
CCCn1nc(NC(=O)c2cccs2)c2cc3cc(OC)ccc3nc21 | -14.2 | 91.7*[fluorescence artefact?] | 6.1 | -6.8 | 13.3
O=C(c1ccccc1Br)N1CCN(c2ccccc2)CC1 | -3.4 | 16.6 | -1.2 | 2.6 | -15.1
O=c1[nH]c2cc3c(cc2cc1CN(Cc1nnnn1CC1CCCO1)C1CCCCC1)OCO3 (stereo unspecified) | -12.1 | -13.3 | -1.9 | 6.8 | 57.4*
COc1ccccc1C(=O)N1CCN(C2CCN(Cc3ccccc3)CC2)CC1 | 0.0 | 83.6* | -11.1 | -6.2 | -16.0
COc1ccc(/C=C2\SC(=O)N(CC(=O)NNC(=O)c3ccccc3O)C2=O)cc1 | -7.4 | 62.0 | -4.6 | 8.0 | 58.0*
O=C1c2cccc3cccc(c23)C(=O)N1c1ccc2ncccc2c1 | 1.2 | 73.8* | -2.2 | 6.5 | -70.5
O=C(NCc1ccco1)c1ccc(-c2csnn2)cc1 | -5.6 | 2.5 | nt | -3.8 | -7.1
O=C(O)c1ccccc1Nc1ccccc1C(=O)O | -4.7 | 48.3 | 6.7 | 7.2 | -11.9
N#Cc1ccc(CSc2nnc(NC(=O)c3ccc4ncsc4c3)s2)cc1 | 8.0 | 86.1* | -3.1 | 74.5* | -27.4
CCc1ccc(NC(=O)c2ccc3ncsc3c2)cc1 | -7.6 | 4.1 | -9.5 | -4.3 | 146.0*
CN(CCC#N)CC(=O)Nc1ccc(S(N)(=O)=O)cc1 | 1.7 | -6.9 | -1.7 | 2.9 | -3.4
CCCC(=O)C1=C(N2CCCCC2)CC(C)(C)C(C(=O)OC)C1=O (stereo unspecified) | -5.1 | -0.1 | -3.9 | 3.4 | -23.1
COc1ccc(-c2cc(=O)oc3cc(OCC(=O)c4cccc([N+](=O)[O-])c4)ccc23)cc1 | 2.0 | 70.5*[fluorescence artefact?] | 7.4 | 23.9 | -5.2
CC12CCC(C)(c3nc4ccccc4nc31)C2(C)C | -6.1 | -3.3 | -1.1 | 3.1 | -4.8
SMILES | RBBP9 inh | 14-3-3 Bad PPI | PKD1 kinase inh | eIF4E-4G inh | EBV gp42 inh
Cc1c(-n2c(-c3ccccc3)nc3ccccc3c2=O)c(=O)n(-c2ccccc2)n1C | -4.0 | 2.1 | -0.7 | 0.5 | 1.4
O=C(CNc1ccccc1)NNC1=NCCC1 | -0.2 | 88.6* | 3.1 | -0.4 | -8.0
O=C(NCc1ccco1)C1CCN(Cc2ccc(F)cc2)CC1 | 6.4 | 79.9* | 0.5 | -7.7 | -7.0
Cn1nc(-c2ccccc2)c2nc3ccccc3nc21 | -3.9 | 9.4 | -3.5 | 0.9 | 126.3*
CCN1C(=O)C2(C(C(=O)c3ccc(C)o3)=C(O)C(=O)N2CCCN(C)C)c2ccccc21 (stereo unspecified) | -3.5 | -0.6 | nt | 2.7 | -15.3
O=C(NCC(=O)N1CCN(S(=O)(=O)c2cccs2)CC1)c1ccc(Cl)cc1 | -4.6 | -15.1 | -9.3 | -3.3 | -10.0
CSc1ccc(N=Nc2c(C)[nH]n(C)c2=O)cc1 | -6.6 | -1.8 | nt | -1.0 | -17.7
Cn1c(-c2ccc(F)cc2)cnc1NCc1cccc(F)c1 | -10.8 | 78.6* | -12.3 | -1.9 | -14.3
Cc1ccc(C(C)C)c(OCc2nc(-c3nonc3N)no2)c1 | -9.5 | -15.8 | 1.4 | 52.9* | 10.8
CCOc1cc(CNCCCN2CCOCC2)cc(Br)c1OCC(=O)Nc1cccc(C(F)(F)F)c1 | 5.3 | 79.3* | 9.2 | 1.3 | -11.8
N#Cc1c(-n2cccc2)cccc1-n1cccc1 | -4.4 | -9.1 | 11.2 | -3.6 | -13.0
NC(=O)c1sc2nc(-c3ccco3)ccc2c1N | 8.3 | 3.4 | -2.0 | 0.9 | -83.3
COc1ccccc1/C=C/CN1CC(C)OC(C)C1 (stereo unspecified) | 4.2 | 79.3* | 1.9 | -5.9 | -12.8
Cc1cc(C)c2c(n1)sc1c(O)cc(=O)[nH]c12 | -6.5 | 6.2 | -3.9 | -1.9 | -6.0
CC(=O)Nc1ccc2ccccc2c1 | -5.0 | 92.1*[fluorescence artefact?] | -0.8 | 5.5 | -0.2
Cc1c(Br)c(C(F)(F)F)nn1CC(=O)NCc1ccccc1 | 0.6 | -7.2 | 1.0 | 5.2 | -4.5
CCS(=O)(=O)N1CCCC(C(=O)NC2CCCC2)C1 (stereo unspecified) | -10.1 | 89.2* | -15.6 | -3.1 | -31.9
CC(Oc1ccccc1)C(=O)N1CCN=C1SCc1ccccc1F (stereo unspecified) | 2.0 | 0.5 | nt | 7.4 | -13.4
NNC(=S)Nc1c(Br)cc(F)cc1Br | -8.2 | -14.9 | nt | 1.8 | -11.7
Cc1nc(N)sc1-c1csc(NCc2ccccc2)n1 | -7.9 | -8.2 | -7.7 | -0.9 | -5.6
CC(C)C1Nc2ccc(C(=O)O)cc2C2C=CCC21 (stereo unspecified) | 3.0 | -3.9 | -1.6 | 4.4 | -5.5
COc1ccc(-c2cc(=O)oc3cc(OCC(C)=O)ccc23)cc1 | -4.7 | -25.4 | -14.1 | -0.5 | -7.5
CN(NC(=O)c1ccccc1Cl)c1ncc(C(F)(F)F)cc1Cl | -0.3 | -5.9 | nt | 4.0 | -8.5
Cc1ccc(/C=C2\SC(=S)N(C3CCS(=O)(=O)C3)C2=O)cc1 (stereo unspecified) | -5.0 | -1.9 | 2.9 | 2.1 | -18.9
Cc1ccc(S(=O)(=O)n2cnc3cc([N+](=O)[O-])ccc32)cc1C | -6.6 | 70.6* | 15.2 | 2.4 | -6.0
N#C/C(=C\c1ccncc1)c1nc2ccccc2o1 | 3.0 | 0.1 | nt | 95.8* | -4.2
